The test system of assay [1] is Ae. aegypti female mosquitoes. In words: Miniport olfactometer host-seeking after Glytube drug-feeding. The class given is in vivo, Aedes aegypti. The settings on record: fed in protein-rich artificial blood-meal, assayed 2 days after feeding.
For another assay, the target named is Ae. aegypti NPYLR7 (Aedes aegypti, UniProt U5N1H5). Put plainly: GCaMP6s calcium cell-based assay, HEK293T cells expressing NPYLR7 and Gqα15. The essentials: (§1)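 HEK293T cells transiently co-transfected (Lipofectamine 2000) with 1 μg each of GCaMP6s, mouse Gqα15 and receptor plasmids. Cells were plated overnight in DMEM/FBS at 37°C, 5% CO2, then imaged in HBSS + 20 mM HEPES. Test agonist plus inhibitor added after 30 s baseline; GFP fluorescence read every 1 s for 5 min, normalized to baseline. Log(inhibitor)-response nonlinear fit; mean ± SD, 3 trials × 4 replicates.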

Another assay relates to Ae. aegypti NPYLR5. In words: GCaMP6s calcium cell-based assay, HEK293T cells expressing NPYLR5 and Gqα15. Set-up: species or system Aedes aegypti. Particulars: dose-inhibition of TM30335 activation. Put shortly:
as §1

Turning to `N=C(N)NCCC[C@H](NC(=O)CC1(CC(=O)N2CCN(C3c4ccccc4NC(=O)c4ccccc43)CC2)CCCC1)C(=O)NCCn1c(=O)n(-c2ccccc2)n(-c2ccccc2)c1=O` (stereo partly drawn) [BIIE0246], the “release from host-seeking suppression in miniport olfactometer” value in assay [1] was “dose-dependent release from suppression”. At Ae. aegypti NPYLR7, the IC50 is 5.1 µM. The “effect on NPYLR5 responses to TM30335” value in the assay on Ae. aegypti NPYLR5 is on record as “no effect”.

Usually IC50 stands for the concentration at which inhibition is half-maximal.

For the origin of these results see paper PMC6369589 (Cell, 2019).
